Screening data (PubChem BioAssay)
Hits are enriched below; roughly 2.5% of the tested compounds scored in any of these assays.
Efflux pump inh – blocks antifungal efflux pumps in multiplex yeast assay; S. cerevisiae Candida pump triplex, Nile Red efflux; inhibition, % at 10 µM; 0.44% of 330,000 active;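 active = plate passing quality check with inhibition over a set limit, or well fluorescence over plate mean plus 4 SD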;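 note: Nile Red retained in pooled yeast measured as flow cytometry median fluorescence; 0% = buffer negative control and 100% = Enniatin B positive control; higher means more Nile Red kept so more efflux inhibition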
ABCB1 block – human ABCB1 inhibition, ABCG2 as counter-screen. P08183. CCRF-Adr cells, JC-1 efflux, flow cytometry. inhibition, % at 6.6 µM. 0.067% of 190,000 active. AID 1326; in the data active = inhibition above about 40%;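 note: 0% = vehicle and 100% = reference inhibitor; higher value means more JC-1 retained so stronger ABCB1 efflux block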
MEKK2 mut-MEK5 – signal of MEK5 binding to mutant human MEKK2 PB1 domain; bead flow cytometry, Alexa488-MEK5 binding to MEKK2 mutant; AID 1530; 0.35% of 290,000 active; percent response, % at 10 µM; in the data active = percent response above about 24%, passing the limit was not always enough
ABCG2 inh – human ABCG2 inhibition, ABCB1 as counter-screen. Q9UNQ0. AID 1325. 0.1% of 190,000 active. inhibition, % at 6.6 µM. IgMXP3 cells, JC-1 efflux, flow cytometry;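 active = inhibition above 80%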;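 note: 0% = DMSO and 100% = nicardipine control wells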
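System: two drug-resistant human cell lines, ABCG2 and ABCB1; controls: nicardipine high and DMSO low controls; times: 10 min exposure at 25 °C with rotation, no wash; detection: flow cytometry of retained JC-1 fluorescence; read-out basis: percent efflux inhibition, scaled nicardipine 100% to DMSO 0%; doses: one concentration, 6.6 µM final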
MEKK3 PB1 HTS – modulators (inhibitors or enhancers) of MEK5 binding to human MEKK3 PB1 domain; Q99759; bead-based flow cytometry, Alexa488-MEK5 binding to MEKK3; actives lie on both sides; 0 = blocked by unlabeled MEK5, 100 = vehicle; binding response (% of control), % at 10 µM; 1.4% of 290,000 active; AID 1529;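 active = binding response more than 3 SD above or below the average of its plate-row segment, actives on both sides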;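 note: Alexa488 bead fluorescence after subtracting the streptavidin-only scavenger bead signal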
Target sequence (Q99759 whole entry, looked up, the tested form may be a part): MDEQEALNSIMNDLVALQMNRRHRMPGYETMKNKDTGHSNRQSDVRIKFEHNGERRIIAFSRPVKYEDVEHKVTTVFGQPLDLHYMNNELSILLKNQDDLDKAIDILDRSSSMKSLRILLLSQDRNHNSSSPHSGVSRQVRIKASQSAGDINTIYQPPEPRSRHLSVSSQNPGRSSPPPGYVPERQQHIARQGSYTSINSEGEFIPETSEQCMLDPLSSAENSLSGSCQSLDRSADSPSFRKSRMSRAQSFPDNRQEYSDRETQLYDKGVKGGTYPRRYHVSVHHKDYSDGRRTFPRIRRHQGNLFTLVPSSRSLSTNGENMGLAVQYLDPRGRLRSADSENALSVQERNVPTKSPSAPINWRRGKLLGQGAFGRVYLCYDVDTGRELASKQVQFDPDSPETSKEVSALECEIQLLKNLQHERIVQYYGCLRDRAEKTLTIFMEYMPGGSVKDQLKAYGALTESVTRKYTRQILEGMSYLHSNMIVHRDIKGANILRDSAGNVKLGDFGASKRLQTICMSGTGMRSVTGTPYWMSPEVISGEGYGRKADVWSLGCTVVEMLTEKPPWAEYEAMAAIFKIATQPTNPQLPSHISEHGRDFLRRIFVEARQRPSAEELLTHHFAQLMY
MEKK2wt PB1 HTS – raises or lowers MEK5 binding to wildtype human MEKK2 PB1 domain; bead flow cytometry, Alexa488-MEK5 binding to MEKK2 WT; actives lie on both sides; binding response (% of control), % at 10 µM; 1.1% of 290,000 active; in the data active = binding response below about 67% or above about 130%
Yeast cmpd fluor – compound fluorescence in yeast efflux pump counter-screen; 4% of 1,700 active; S. cerevisiae AD/pABC3, flow cytometry; shares compounds with Efflux pump inh; fluorescence ratio to DMSO, % at 10 µM;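 active = fluorescence ratio to DMSO above its plate's cutoff, the plate mean ratio plus 5 SD, cut at about 210% in these data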;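 note: unstained yeast with no Nile Red so the signal is compound autofluorescence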
CaMdr1 efflux inh – blocks the Candida albicans Mdr1 efflux pump in yeast; shares compounds with Efflux pump inh; S. cerevisiae AD/CaMDR1, Nile Red efflux, flow cytometry; inhibition, % at 10 µM; 1% of 1,700 active; in the data active = inhibition above about 26%;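 note: 0% = DMSO vehicle and 100% = reference inhibitor; higher means more Nile Red retained so more efflux inhibition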
CaCdr2 efflux inh – Candida Cdr2 efflux pump inhibition. shares compounds with Efflux pump inh. S. cerevisiae AD/CaCDR2, Nile Red retention, flow cytometry. Nile Red retention ratio vs DMSO, % at 10 µM. 4% of 1,700 active. AID 588520; in the data active = Nile Red retention ratio vs DMSO above about 190%;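 note: higher ratio means more blocking of Cdr2 efflux of the dye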
Cdr1 pump inh – Candida Cdr1 efflux pump inhibition | 1% of 1,700 active | shares compounds with Efflux pump inh | AID 588522 | S. cerevisiae AD/CaCDR1, Nile Red efflux, flow cytometry | inhibition, % at 10 µM;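 active = inhibition above the screen-wide mean plus twice its standard deviation, cut at about 32% in these data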
Active calls of the source: *; . = not tested or not shown; + = active, no number; [ ] = another dose, or the depositor's remark.

SMILES	Efflux pump inh	ABCB1 block	MEKK2 mut-MEK5	ABCG2 inh	MEKK3 PB1 HTS	MEKK2wt PB1 HTS	Yeast cmpd fluor	CaMdr1 efflux inh	CaCdr2 efflux inh	Cdr1 pump inh
O=C(NNc1cc(N2CCCC2)nc(N2CCCC2)n1)c1ccc([N+](=O)[O-])cc1	0.7*	4	-5	6	89	91	116	1	116	0
CCCc1nn2c(=O)cc(CSCC(=O)Nc3ccc(F)cc3)nc2s1	1.9*	.	3	.	99	99	100	0	100	0
CCC(C)NC(=O)CCC(=O)Nc1ccc2nc(N3CCOCC3)cc(C)c2c1 (centres undefined)	0	0	5	4	107	111	.	.	.	.
COc1ccc([C@@H]2Sc3ccccc3N(CCN(C)C)C(=O)[C@@H]2OC(C)=O)cc1	0	-1	4	-4	86	99	114	0	114	0
O=[N+]([O-])c1ccccc1OCCCOc1cccc2cccnc12	0	.	5	.	105	112	.	.	.	.
COc1ccc(C2C(C#N)=C(N)N(c3ccccc3C#N)C3=C2C(=O)CCC3)cc1CN1CCCC1 (centres undefined)	9.6*	-1	-1	7	95	97	103	0	91	0
CC(C)NCCCOc1ccc(Cl)cc1Br	1.3*	1	1	2	98	102	98	0	107	0
CCOC(=O)c1ccc(NC(=O)CN2C(=O)CSC(C)C2=O)cc1 (centres undefined)	0	0	-1	1	101	103	.	.	.	.
Cc1ccc(NC(=O)C[n+]2cc(-c3ccc(C)cc3)n3c2CCC3)cc1	0	.	10	.	108	116	107	0	98	0
COCCCNCCCOc1ccc(Cl)cc1Br	0	1	1	3	103	105	.	.	.	.
CC(C)(C)OC(=O)NCc1ccc(NC(=O)c2nc[nH]c2C(=O)NCCCCCCNC(=O)c2[nH]cnc2C(=O)Nc2ccc(CNC(=O)OC(C)(C)C)cc2)cc1	1.8*	.	.	.	.	.	106	1	123	2
COC(=O)c1ccc(C2/C(=C(\O)c3cccc(OC)c3)C(=O)C(=O)N2CCCN2CCOCC2)cc1 (centres undefined)	9.7*	0	5	0	98	101	116	0	96	0
CC(=O)c1c(C)[nH]c(C(=O)N2CCN(c3ccccn3)CC2)c1C	0	.	8	.	105	108	.	.	.	.
COC(=O)CCCC1=CC2=CC(=O)C(C)(OC(=O)c3cccs3)C(=O)C2=CN1c1ccc(OC)cc1 (centres undefined)	0.7*	.	-12	.	83	84	106	0	107	0
COCCNC(=S)N1CCc2cc(OC)c(OC)cc2C1COc1ccc(C(C)C)cc1 (centres undefined)	6.8*	5	4	34	94	105	115	0	112	0
Cc1nn(CC(=O)NC2CCC(C)CC2)c(C)c1[N+](=O)[O-] (centres undefined)	0	.	.	.	.	.	.	.	.	.
CCN1CCN(Cc2ccc(NC(=O)c3ccc(C)c(NC(=O)c4ccc5n[nH]nc5c4)c3)cc2C(F)(F)F)CC1	0	.	11	.	115	88	.	.	.	.
O=C(NCCN1CCOCC1)c1cccc(S(=O)(=O)N2CCCCC2)c1	1	.	4	.	101	109	.	.	.	.
O=C(NC1CCCc2c1cnn2-c1ccccc1F)c1ccccn1 (centres undefined)	0	.	1	.	99	98	106	0	105	0
Oc1ccccc1C=NCCN=Cc1ccccc1O	0	.	2	.	104	93	.	.	.	.
CCN(C(=O)CSc1nccc(=O)[nH]1)C1CCCCC1	0	.	.	.	.	.	.	.	.	.
COc1ccc(/C=c2\s/c(=C(/C#N)C(=O)NCc3ccco3)n(-c3ccccc3)c2=O)cc1	0.7*	0	-1	7	100	98	106	0	107	0
COCCOC(=O)c1c(C)oc2ccc(NS(=O)(=O)c3ccc(F)cc3)cc12	0.4*	.	1	.	101	102	94	0	89	0
Cc1ccc(C)c(N2CCN(C(=O)C3CCCN(c4ncnc5c4nc4n5CCCCC4)C3)CC2)c1 (centres undefined)	2.5*	.	-8	.	95	93	79	0	+	0
COc1ccc(NCc2n[nH]c(=O)c3ccccc23)cc1	0	-1	-2	53	97	97	.	.	.	.
SMILES	Efflux pump inh	ABCB1 block	MEKK2 mut-MEK5	ABCG2 inh	MEKK3 PB1 HTS	MEKK2wt PB1 HTS	Yeast cmpd fluor	CaMdr1 efflux inh	CaCdr2 efflux inh	Cdr1 pump inh
CCOC(=O)C1=C(C)NC(C)=C(C(=O)OC)C1c1cccc([N+](=O)[O-])c1 (centres undefined)	0	1	2	9	93	98	.	.	.	.
O=C(C1CCC1)N1CCc2cc(S(=O)(=O)NCCN3CCN(c4ccccc4F)CC3)ccc21	1.1*	4	.	7	.	.	87	0	100	0
COc1cccc(CCN2CCC(CNS(=O)(=O)c3cc(-c4cc(C)no4)ccc3OC)CC2)c1	0	.	4	.	97	118	.	.	.	.
CCC(Sc1nc2ccsc2c(=O)n1Cc1ccc(C(=O)O)cc1)C(=O)Nc1ccc(C)c(Cl)c1 (centres undefined)	0.8*	.	-2	.	101	97	124	0	105	0
COc1ccc(C(CC(=O)O)NC(=O)c2ccco2)cc1 (centres undefined)	0	0	-1	0	102	99	.	.	.	.
Cc1ccc(C2=NN(S(=O)(=O)c3ccccc3)C(c3ccco3)C2)cc1 (centres undefined)	0	.	.	.	.	.	.	.	.	.
Cc1cc(Cl)c(OCCCn2ccnc2)c(Br)c1	16*	1	-4	2	85	88	94	0	95	0
O=C(O)c1ccc(-c2ccc(/C=c3/sc4nc5ccccc5n4c3=O)o2)cc1Cl	0.8*	.	-3	.	100	95	103	0	148	0
COc1ccc(-c2[nH]c(-c3ccc4c(c3)OCO4)nc2-c2ccccc2)cc1	0.3*	0	10	1	108	121	105	0	114	0
